The values below come from ChEMBL document CHEMBL4414612, “Synthesis and Pharmacological Evaluation of 1-Phenyl-3-Thiophenylurea Derivatives as Cannabinoid Type-1 Receptor Allosteric Modulators” (J Med Chem, 2019).

Where only a bound is given, the exact number is not on record here.

T1 sequence (P21554 whole entry): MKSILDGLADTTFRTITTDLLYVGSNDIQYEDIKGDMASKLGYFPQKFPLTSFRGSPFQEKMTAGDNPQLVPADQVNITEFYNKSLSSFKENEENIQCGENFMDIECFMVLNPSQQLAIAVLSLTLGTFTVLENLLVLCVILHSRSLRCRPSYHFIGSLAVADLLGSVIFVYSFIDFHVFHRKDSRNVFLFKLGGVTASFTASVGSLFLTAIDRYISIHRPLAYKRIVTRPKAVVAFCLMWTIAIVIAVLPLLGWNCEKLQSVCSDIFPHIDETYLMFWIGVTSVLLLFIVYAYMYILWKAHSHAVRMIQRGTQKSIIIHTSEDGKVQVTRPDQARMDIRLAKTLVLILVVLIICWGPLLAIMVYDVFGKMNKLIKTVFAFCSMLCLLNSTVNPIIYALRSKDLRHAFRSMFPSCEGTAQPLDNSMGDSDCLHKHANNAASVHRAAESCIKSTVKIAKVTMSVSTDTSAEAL
Cannabinoid receptor 1 (Mus musculus, UniProt P47746), sequence (P47746 whole entry): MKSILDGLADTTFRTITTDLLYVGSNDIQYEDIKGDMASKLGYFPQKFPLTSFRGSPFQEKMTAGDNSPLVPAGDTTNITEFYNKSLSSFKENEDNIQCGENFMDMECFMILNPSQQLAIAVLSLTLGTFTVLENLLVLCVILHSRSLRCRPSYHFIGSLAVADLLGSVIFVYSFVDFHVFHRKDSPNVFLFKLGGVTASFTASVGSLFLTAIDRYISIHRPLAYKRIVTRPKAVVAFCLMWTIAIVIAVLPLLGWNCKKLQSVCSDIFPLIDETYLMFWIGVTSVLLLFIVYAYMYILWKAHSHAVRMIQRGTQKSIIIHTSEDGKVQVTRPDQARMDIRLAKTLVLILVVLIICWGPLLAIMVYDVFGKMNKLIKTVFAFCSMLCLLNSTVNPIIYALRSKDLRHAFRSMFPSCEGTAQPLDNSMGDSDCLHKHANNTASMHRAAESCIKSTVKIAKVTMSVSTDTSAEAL

The first series addresses T1, Cannabinoid receptor 1 (Homo sapiens, UniProt P21554). In words: Agonist activity at human CB1 receptor expressed in CHO-RD-HGA16 cells co-expressing Galpha16 assessed as suppression stimulation of calcium mobilization incubated for 45 mins by Calcium 5 dye based FLIPR assay relative to CP55,940. It counts as functional, cell-based.
Settings: not given; call rule not given here
In a few lines: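 CHO-RD-HGA16 cells stably expressing human CB1 (with Galpha16), plated overnight and loaded with Calcium 5 dye for 45 min at 37 °C. […] Compound was added by the FLIPR Tetra at the 10 s point as a single concentration, and fluorescence (485/525 nm) was read every 1 s for 90 s. RFU were expressed as % of CP55,940 Emax.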
With `O=C(Nc1ccc(Cl)cc1)N[C@H]1C[C@H]1c1ccccc1` (relative stereo), the Emax is below 30%.

In the case of `O=C(Nc1ccc(Cl)cc1)N[C@H]1C[C@@H]1c1ccccc1` (relative stereo), the Emax is below 30%.

A further series concerns the target T1, Cannabinoid receptor 1. In words: Allosteric modulator activity at human CB1 receptor expressed in CHO-RD-HGA16 cells co-expressing Galpha16 assessed as suppression of 100 nM CP55,940-induced calcium mobilization pre-incubated for 15 mins by Calcium 5 dye based FLIPR assay. It counts as functional, cell-based.
Settings: not given
With `O=C(Nc1ccc(Cl)cc1)Nc1cncc(-c2ccccc2)c1`, the IC50 stood at 0.292 µM.

Turning to `O=C(Nc1ccc(Cl)cc1)N[C@@H]1CCCN(c2ccccc2)C1`, the IC50 is 3.88 µM.

Take `O=C(Nc1ccc(Cl)cc1)Nc1cccc(-c2ccccc2)n1`: the IC50 amounted to 3.53 µM.

As for `O=C(Nc1ccc(Cl)cc1)Nc1cc(-c2ccccc2)ccn1`, the IC50 came to 0.156 µM.

`O=C(Nc1ccc(Cl)cc1)Nc1ccnc(-c2ccccc2)c1`: the IC50 was found to be 0.233 µM.

Another series deals with T2, Cannabinoid receptor 2 (Homo sapiens, UniProt P34972). Nature of the series: Agonist activity at human CB2 receptor expressed in CHO cells co-expressing Galpha16 assessed as increase in calcium mobilization at 10 uM measured at 1 sec interval for 90 secs by calcium-5 dye based FLIPR assay relative to CP55,940. It counts as functional, cell-based.
T2 sequence (P34972 whole entry): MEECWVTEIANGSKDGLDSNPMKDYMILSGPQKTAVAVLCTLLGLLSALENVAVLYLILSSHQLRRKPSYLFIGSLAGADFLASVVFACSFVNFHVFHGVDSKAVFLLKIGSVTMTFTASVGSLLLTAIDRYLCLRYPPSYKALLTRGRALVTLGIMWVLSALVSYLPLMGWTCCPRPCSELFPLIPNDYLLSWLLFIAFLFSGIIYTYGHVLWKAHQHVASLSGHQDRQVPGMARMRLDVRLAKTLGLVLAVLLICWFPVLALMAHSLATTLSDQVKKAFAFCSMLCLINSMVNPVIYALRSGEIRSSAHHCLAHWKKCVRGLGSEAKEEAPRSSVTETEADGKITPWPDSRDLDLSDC
Settings: not given
Take `COc1cccc(-c2ccc(NC(=O)Nc3ccc(Cl)cc3)s2)c1`: the Emax is below 10%.

On to `COC(=O)c1cccc(-c2ccc(NC(=O)Nc3ccc(Cl)cc3)s2)c1`, for which the Emax is below 10%.

On to `O=C(Nc1ccc(Cl)cc1)Nc1ncc(-c2ccccc2)s1`, for which the Emax was below 10%.

With `COc1ccccc1-c1ccc(NC(=O)Nc2ccc(Cl)cc2)s1`, the Emax is below 10%.

On to `O=C(Nc1ccc(Cl)cc1)Nc1cc(-c2ccccc2)cs1`, for which the Emax is below 10%.

As to `O=C(Nc1ccc(Cl)cc1)Nc1csc(-c2ccccc2)c1`, the Emax is below 10%.

Consider `O=C(Nc1ccc(Cl)cc1)Nc1ccc(-c2ccc(Cl)c(Cl)c2)s1`, for which the Emax was below 10%.

As for `COc1ccc(-c2cccc(N3CCCC3)n2)cc1NC(=O)Nc1ccc(Cl)cc1`, the Emax was below 10%.

Consider `O=C(Nc1ccc(Cl)cc1)Nc1cncc(-c2ccccc2)c1`, for which the Emax was below 10%.

In the case of `O=C(Nc1ccc(Cl)cc1)N[C@@H]1CCCN(c2ccccc2)C1`, the Emax is below 10%.

With `O=C(Nc1ccc(Cl)cc1)Nc1cccc(-c2ccccc2)n1`, the Emax was below 10%.

`O=C(Nc1ccc(Cl)cc1)N[C@H]1C[C@H]1c1ccccc1` (relative stereo): the Emax is below 10%.

`O=C(Nc1ccc(Cl)cc1)N[C@H]1C[C@@H]1c1ccccc1` (relative stereo): the Emax was below 10%.

As to `O=C(Nc1ccc(Cl)cc1)Nc1cc(-c2ccccc2)ccn1`, the Emax was below 10%.

Turning to `O=C(Nc1ccc(Cl)cc1)Nc1ccnc(-c2ccccc2)c1`, the Emax was below 10%.

For the next series, the target named is T1, Cannabinoid receptor 1. In words: Inverse agonist activity at human CB1 receptor expressed in HEK293 cell membranes assessed as suppression of [35S]GTPgammaS binding at 10 uM incubated for 60 mins by scintillation counting method. The following applies: hek293, 1 h. An outline of the steps: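 Inverse agonism on human CB1-HEK293 membranes: compounds were incubated 60 min with 0.1 nM [35S]GTPγS and 30 µM GDP, with no CP55,940 present. Buffer was Tris/MgCl2/EGTA pH 7.4 with 0.5% BSA, at 30 °C. Binding was read by filtration and scintillation counting and normalized to basal (vehicle = 0%).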
As to `COc1cccc(-c2ccc(NC(=O)Nc3ccc(Cl)cc3)s2)c1`, the “inhibition (INH)” value is on record as “Active”.

Regarding `COC(=O)c1cccc(-c2ccc(NC(=O)Nc3ccc(Cl)cc3)s2)c1`, the “inhibition (INH)” value is on record as “Active”.

For the molecule `O=C(Nc1ccc(Cl)cc1)Nc1ncc(-c2ccccc2)s1`, the “inhibition (INH)” value is “Active”.

For `COc1ccccc1-c1ccc(NC(=O)Nc2ccc(Cl)cc2)s1`, the “inhibition (INH)” value was “Active”.

Take `O=C(Nc1ccc(Cl)cc1)Nc1cc(-c2ccccc2)cs1`: the “inhibition (INH)” value was “Active”.

As to `O=C(Nc1ccc(Cl)cc1)Nc1csc(-c2ccccc2)c1`, the “inhibition (INH)” value is given as “Active”.

As for `O=C(Nc1ccc(Cl)cc1)Nc1ccc(-c2ccc(Cl)c(Cl)c2)s1`, the “inhibition (INH)” value was “Active”.

In the case of `COc1ccc(-c2cccc(N3CCCC3)n2)cc1NC(=O)Nc1ccc(Cl)cc1`, the “inhibition (INH)” value is listed as “Active”.

For `O=C(Nc1ccc(Cl)cc1)Nc1cncc(-c2ccccc2)c1`, the “inhibition (INH)” value is listed as “Active”.

For the molecule `O=C(Nc1ccc(Cl)cc1)N[C@@H]1CCCN(c2ccccc2)C1`, the “inhibition (INH)” value was “Active”.

Regarding `O=C(Nc1ccc(Cl)cc1)Nc1cccc(-c2ccccc2)n1`, the “inhibition (INH)” value was “Active”.

Consider `O=C(Nc1ccc(Cl)cc1)N[C@H]1C[C@H]1c1ccccc1` (relative stereo), for which the “inhibition (INH)” value is given as “Active”.

For the molecule `O=C(Nc1ccc(Cl)cc1)N[C@H]1C[C@@H]1c1ccccc1` (relative stereo), the “inhibition (INH)” value is on record as “Active”.

As to `O=C(Nc1ccc(Cl)cc1)Nc1cc(-c2ccccc2)ccn1`, the “inhibition (INH)” value is recorded as “Active”.

As for `O=C(Nc1ccc(Cl)cc1)Nc1ccnc(-c2ccccc2)c1`, the “inhibition (INH)” value was “Active”.

The target of the next series is T1, Cannabinoid receptor 1. Nature of the series: Allosteric modulator activity at human CB1 receptor expressed in HEK293 cell membranes assessed as suppression of 100 nM CP55,940-induced [35S]GTPgammaS binding incubated for 60 mins by scintillation counting method. It counts as functional.
Settings: not given
On to `COC(=O)c1cccc(-c2ccc(NC(=O)Nc3ccc(Cl)cc3)s2)c1`, for which the IC50 worked out at 2.35 µM.

Regarding `O=C(Nc1ccc(Cl)cc1)Nc1cncc(-c2ccccc2)c1`, the IC50 is above 10 µM.

For `O=C(Nc1ccc(Cl)cc1)N[C@@H]1CCCN(c2ccccc2)C1`, the IC50 is above 10 µM.

With `O=C(Nc1ccc(Cl)cc1)Nc1cccc(-c2ccccc2)n1`, the IC50 is above 10 µM.

For `O=C(Nc1ccc(Cl)cc1)Nc1cc(-c2ccccc2)ccn1`, the IC50 was above 10 µM.

Take `O=C(Nc1ccc(Cl)cc1)Nc1ccnc(-c2ccccc2)c1`: the IC50 was 2.77 µM.

The next series addresses Cannabinoid receptor 1 (Mus musculus, UniProt P47746). Nature of the series: Allosteric modulator activity at CB1 receptor in mouse cerebellar membranes assessed as suppression of 100 nM CP55,940-induced [35S]GTPgammaS binding incubated for 60 mins by scintillation counting method. It counts as functional, cell membranes, Cerebellum, Membrane.
Settings: not given
As for `O=C(Nc1ccc(Cl)cc1)Nc1cc(-c2ccccc2)cs1`, the IC50 was 0.776 µM.

As for `O=C(Nc1ccc(Cl)cc1)Nc1cc(-c2ccccc2)ccn1`, the IC50 was above 10 µM.

The target in the next series is T2, Cannabinoid receptor 2. In words: Antagonist activity at human CB2 receptor expressed in CHO cells co-expressing Galpha16 assessed as inhibition of EC80 CP55,940-induced calcium mobilization preincubated for 15 mins followed by […] addition measured at 1 sec interval for 90 secs by calcium-5 dye based FLIPR assay.
Settings: not given
It counts as functional, cell-based. In a few lines: (§1)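 CB2 antagonist mode in stable human CB2-CHO-RD-HGA16 cells. Cells were dye-loaded, then pretreated with compound for 15 min at 37 °C. CP55,940 was added at its EC80 at the 10 s point, and calcium fluorescence was recorded every 1 s over 90 s.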
Consider `COc1cccc(-c2ccc(NC(=O)Nc3ccc(Cl)cc3)s2)c1`, for which the IC50 is above 10 µM.

On to `COC(=O)c1cccc(-c2ccc(NC(=O)Nc3ccc(Cl)cc3)s2)c1`, for which the IC50 is above 10 µM.

Regarding `O=C(Nc1ccc(Cl)cc1)Nc1ncc(-c2ccccc2)s1`, the concentration for half-maximal inhibition (IC50) was above 10 µM.

As to `COc1ccccc1-c1ccc(NC(=O)Nc2ccc(Cl)cc2)s1`, the IC50 is above 10 µM.

Take `O=C(Nc1ccc(Cl)cc1)Nc1cc(-c2ccccc2)cs1`: the IC50 is above 10 µM.

For `O=C(Nc1ccc(Cl)cc1)Nc1csc(-c2ccccc2)c1`, the IC50 is above 10 µM.

For the molecule `O=C(Nc1ccc(Cl)cc1)Nc1ccc(-c2ccc(Cl)c(Cl)c2)s1`, the IC50 is above 10 µM.

As to `COc1ccc(-c2cccc(N3CCCC3)n2)cc1NC(=O)Nc1ccc(Cl)cc1`, the IC50 was above 10 µM.

`O=C(Nc1ccc(Cl)cc1)Nc1cncc(-c2ccccc2)c1`: the IC50 is above 10 µM.

Turning to `O=C(Nc1ccc(Cl)cc1)N[C@@H]1CCCN(c2ccccc2)C1`, the IC50 was above 10 µM.

As to `O=C(Nc1ccc(Cl)cc1)Nc1cccc(-c2ccccc2)n1`, the 50% inhibitory concentration (IC50) was above 10 µM.

Regarding `O=C(Nc1ccc(Cl)cc1)N[C@H]1C[C@H]1c1ccccc1` (relative stereo), the IC50 was above 10 µM.

On to `O=C(Nc1ccc(Cl)cc1)N[C@H]1C[C@@H]1c1ccccc1` (relative stereo), for which the IC50 is above 10 µM.

On to `O=C(Nc1ccc(Cl)cc1)Nc1cc(-c2ccccc2)ccn1`, for which the IC50 was above 10 µM.

Regarding `O=C(Nc1ccc(Cl)cc1)Nc1ccnc(-c2ccccc2)c1`, the IC50 was above 10 µM.

In the next series the target is T2, Cannabinoid receptor 2. In words: Antagonist activity at human CB2 receptor expressed in CHO cells co-expressing Galpha16 assessed as inhibition of EC80 CP55,940-induced calcium mobilization at 10 uM preincubated for 15 mins followed by […] addition measured at 1 sec interval for 90 secs by calcium-5 dye based FLIPR assay relative to CP55,940.
Settings: not given
It counts as functional, cell-based. In a few lines:
as §1
As to `COc1cccc(-c2ccc(NC(=O)Nc3ccc(Cl)cc3)s2)c1`, the inhibition is below 50%.

For the molecule `COC(=O)c1cccc(-c2ccc(NC(=O)Nc3ccc(Cl)cc3)s2)c1`, the inhibition was below 50%.

As to `O=C(Nc1ccc(Cl)cc1)Nc1ncc(-c2ccccc2)s1`, the inhibition was below 50%.

`COc1ccccc1-c1ccc(NC(=O)Nc2ccc(Cl)cc2)s1`: the inhibition was below 50%.

On to `O=C(Nc1ccc(Cl)cc1)Nc1cc(-c2ccccc2)cs1`, for which the inhibition was below 50%.

`O=C(Nc1ccc(Cl)cc1)Nc1csc(-c2ccccc2)c1`: the inhibition is below 50%.

`O=C(Nc1ccc(Cl)cc1)Nc1ccc(-c2ccc(Cl)c(Cl)c2)s1`: the inhibition is below 50%.

For `COc1ccc(-c2cccc(N3CCCC3)n2)cc1NC(=O)Nc1ccc(Cl)cc1`, the inhibition is below 50%.

In the case of `O=C(Nc1ccc(Cl)cc1)Nc1cncc(-c2ccccc2)c1`, the inhibition is below 50%.

On to `O=C(Nc1ccc(Cl)cc1)N[C@@H]1CCCN(c2ccccc2)C1`, for which the inhibition is below 50%.

On to `O=C(Nc1ccc(Cl)cc1)Nc1cccc(-c2ccccc2)n1`, for which the inhibition was below 50%.

As for `O=C(Nc1ccc(Cl)cc1)N[C@H]1C[C@H]1c1ccccc1` (relative stereo), the inhibition is below 50%.

In the case of `O=C(Nc1ccc(Cl)cc1)N[C@H]1C[C@@H]1c1ccccc1` (relative stereo), the inhibition was below 50%.

For `O=C(Nc1ccc(Cl)cc1)Nc1cc(-c2ccccc2)ccn1`, the inhibition is below 50%.

As to `O=C(Nc1ccc(Cl)cc1)Nc1ccnc(-c2ccccc2)c1`, the inhibition was below 50%.
